Results as given in ChEMBL document CHEMBL1159317, “Flavonoids from Ulex airensis and Ulex europaeus ssp. europaeus” (J Nat Prod, 2002).
Activity calls are given as the source filed them. The rule behind the calls is not given here.

Key:
Cladosporium cucumerinum [1] = assay: Antifungal activity against Cladosporium cucumerinum CCMI 206 at 100 ug by bioautographic TLC bioassay; assay type: functional, organism-based
Procedure, shortened: (§1)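 Bioautography on developed TLC plates against the fungus C. cucumerinum strain CCMI 206, obtained from the CCMI culture collection. Procedure followed Homans and Fuchs.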

Cladosporium cucumerinum [2] = assay: Induction of growth of Cladosporium cucumerinum CCMI 206 at 100 ug by bioautographic TLC bioassay; assay type: functional, organism-based; procedure, shortened: as §1

SMILES | Activity (Cladosporium cucumerinum [1]) | Activity (Cladosporium cucumerinum [2])
CC1(C)C=Cc2c(cc3occ(-c4ccc(O)cc4)c(=O)c3c2O)O1 | inactive | –
CC1(C)C=Cc2cc(-c3coc4cc5c(c(O)c4c3=O)CC(C(C)(C)O)O5)ccc2O1 (configuration not stated) | inactive | –
COc1c(O)cc2c(c1OC)OC[C@H]1c3cc4c(cc3O[C@@H]21)OCO4 | – | Active
COc1cc2c(cc1C1COc3cc(O)ccc3C1=O)OCO2 (configuration not stated) | Active | –
COc1cc2c(cc1OC)[C@@H]1Oc3cc4c(cc3[C@@H]1CO2)OCO4 | Active | –
CC1(C)C=Cc2c(cc(O)c3c(=O)cc(-c4ccc(O)cc4)oc23)O1 | inactive | –
CC(C)=CCc1c(O)cc2occ(-c3ccc4c(c3)C=CC(C)(C)O4)c(=O)c2c1O | inactive | –
CC1(C)C=Cc2cc(-c3coc4cc5oc(C(C)(C)O)cc5c(O)c4c3=O)ccc2O1 | inactive | –
CC(C)=CCc1cc(-c2coc3cc(O)c(CC=C(C)C)c(O)c3c2=O)ccc1O | inactive | –
COc1cc2c(cc1O)[C@@H]1Oc3cc4c(cc3[C@@H]1CO2)OCO4 | – | Active
CC1(C)C=Cc2c(ccc(-c3coc4cc(O)cc(O)c4c3=O)c2O)O1 | Active | –
COc1cc(O)c2c(=O)c(-c3ccc(O)c(CC=C(C)C)c3)coc2c1CC=C(C)C | Active | –
